CaV13 FRET inh: Primary screen for inhibitors of IQ motif and Ca2+-dependent inactivation inhibitor domain binding in CACNA1D, Förster resonance energy transfer in living cells, …. 340,000 tested, 0.098% active. HEK cells, CFP/YFP FRET ICDI-IQ, plate reader, 10 min; percent FRET-ratio fall versus neutral wells. AID 743397. inhibition, % at 12.3 µM;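 active means mean replicate inhibition of at least 30% and at least 1% of replicates passing that level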
HSF1 activator: increases HSF-1 driven luciferase reporter signal | activation, % at 9 µM | NIH3T3-HGL HSF-1 luciferase reporter, MG132, 8 h; 100% = twice DMSO control signal | AID 504408 | 300,000 tested, 1.7% active;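 active means mean replicate activation of at least 50% with a set share of replicates each reaching 50%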
PfHsp90 yeast 2: inhibits growth of yeast expressing Plasmodium falciparum Hsp90; S. cerevisiae expressing PfHsp90, BacTiter-Glo ATP, 48 h; yeast lacking PDR1 and PDR3 efflux regulators; inhibition, % at 9.4 µM; 310,000 tested, 0.32% active; AID 504621;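 active means every replicate shows inhibition above about 80%, whatever the replicate mean, limit read from the data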
N-glyco inh: N-linked glycosylation inhibition | D54 ERlucT glycosylation luciferase reporter, 24 h; percent of 100 nM tunicamycin response | reporter increase, % at 12.5 µM | 360,000 tested, 0.23% active | AID 588692;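 active means mean luciferase reporter signal, scaled so untreated is 0 and the glycosylation-blocking control 100, at or above a set limit in every replicate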;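 further: luciferase carries N-glycosylation sites so blocking glycosylation raises the light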
T cruzi repl: T. cruzi replication inhibition; AID 1885; T. cruzi beta-gal in NIH3T3, luminescence, 90 h; inhibition, % (no concentration beside the values); 300,000 tested, 1.4% active;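 active means mean inhibition across valid replicates above about 55%, limit read from the data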;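 further: signal also drops with host cell toxicity which is not excluded here; higher percent means less beta-gal luminescence so fewer parasites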
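System: Mouse NIH/3T3 fibroblasts infected with β-gal-expressing T. cruzi Tulahuen C4 | Quantity: NIH/3T3 cells, 5,000 per well | Reagent: 5000 reporter trypomastigotes per well | Dosing: Compound pinned at 50 nL/well, DMSO | Schedule: 3 h host attachment, then at least 90 h co-culture | Detection: GalScreen luminescence, 60 min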
PvdQ inh: P. aeruginosa PvdQ acylase inhibition; purified PvdQ acylase, fluorescence plate reader; inhibition, % at 10 µM; 340,000 tested, 0.063% active; AID 488965; in the data active means inhibition above about 30%, passing the limit was not always enough
A number is an active result; i = inactive; ? = inconclusive; nt = not tested or not shown. A selection: hits, their analogues and other compounds. The true share with any hit is near 3%.

SMILES | CaV13 FRET inh | HSF1 activator | PfHsp90 yeast 2 | N-glyco inh | T cruzi repl | PvdQ inh
CCCNC(=O)Nc1ccc(C)cc1C | i | 51 | i | i | i | i
O=C(O)c1ccccc1/C=N/Nc1ccc(S(=O)(=O)N2CCOCC2)cc1[N+](=O)[O-] | i | i | i | i | i | i
CC[n+]1c(/C=C/N(C)c2ccccc2)oc2ccc(F)cc21 | i | i | i | i | i | i
CC1CCCN(c2cccc3c2S(=O)(=O)N(Cc2cccc(Cl)c2)[C@@H](C)[C@H](c2ccccc2)O3)C1 (some centres undefined) | i | nt | nt | nt | nt | nt
O=C(CSc1nnc2ccccn12)Nc1ccccc1[N+](=O)[O-] | i | nt | nt | i | nt | nt
Cc1ccccc1/C=N/NC(=O)c1sccc1C | i | 55.2 | i | i | i | i
CCOC(=O)C1=C(C)N=c2s/c(=C/c3cccc([N+](=O)[O-])c3O)c(=O)n2C1c1ccccc1 (centres undefined) | i | i | i | i | i | i
Cn1ccsc1=NC(=O)c1ccc([N+](=O)[O-])o1 | i | i | i | i | 60.2 | i
CCOC(=O)c1ccc(NC(=O)CCn2nnc3ccccc32)cc1 | nt | i | i | i | i | i
COc1cc(/C=C/c2onc(C)c2[N+](=O)[O-])cc(OC)c1OC | i | i | i | 37 | i | i
CN(C)CCOc1nc(-c2ccccc2)nc2c1oc1ccccc12 | i | i | i | 114 | i | i
Cc1nnsc1C(=O)N/N=C/c1ccc2ccccc2c1O | i | i | i | i | 55 | i
Cc1ccc(N2C(=O)C3C4C=CC(CNC(=S)N5CCN(c6cccc(C)c6)C(C)C5)(O4)C3C2=O)cc1 (centres undefined) | i | i | 105 | i | i | i
CCOC(=O)C1=C(CNCCOc2ccc(OC)cc2)NC(=O)NC1c1ccc2c(c1)OCO2 (centres undefined) | i | i | nt | i | i | i
CCOC(=O)/C=C/C(=O)Nc1cccc([N+](=O)[O-])c1 | nt | i | 98 | i | i | i
CCOC(=O)COc1ccc(Br)cc1/C=C\c1[nH]c(=O)[nH]c(=O)c1[N+](=O)[O-] | i | i | i | i | i | i
CC(C)=CCCC(C)CN(C)CCc1ccccn1 (centres undefined) | i | i | i | i | 63 | i
O=C(CCCCCN1C(=O)c2ccccc2C1=O)Nc1ccc(C(=O)O)cc1 | i | 63 | i | i | i | i
COc1cc(C(CCN2CCCC2)c2c(OC)cc(OC)c3c(-c4ccccc4)cc(=O)oc23)cc(OC)c1OC (centres undefined) | i | i | i | i | 58 | i
Cc1ccc2nc3n(c(=O)c2c1)-c1ccc(Cl)cc1C(=O)NC3CC(C)C (centres undefined) | i | nt | nt | nt | nt | nt
N#Cc1ccccc1NC(=O)c1ccccc1OCC(=O)Nc1ccc2c(c1)oc1ccccc12 | i | i | i | i | 61 | i
Cc1ccc(NC(=O)CCc2c(C)nn(-c3ccc(N4CCCCC4)nn3)c2C)cc1 | i | i | i | i | i | i
N=c1oc2cc(O)ccc2cc1C(=O)Nc1ccc(Cl)cc1 | 113 | i | i | i | i | i
COc1ccc2c(c1)CC/C(=C\C=C\c1ccccc1OC)C2=O | i | 58 | nt | i | i | i
c1ccc(-n2ncc3c(NCc4cccs4)ncnc32)cc1 | i | 66.0 | i | i | i | i
SMILES | CaV13 FRET inh | HSF1 activator | PfHsp90 yeast 2 | N-glyco inh | T cruzi repl | PvdQ inh
Cc1c(C(=O)N2CC3(CC(c4cccc(NC(=O)CC(c5ccccc5)c5ccccc5)c4)=NO3)C[C@@H]2C(N)=O)cc([N+](=O)[O-])cc1[N+](=O)[O-] (some centres undefined) | i | i | i | i | 67 | i
Cc1[nH][nH]c(=O)c1C(c1ccc(-c2ccc(Cl)c(Cl)c2)o1)c1c(C)[nH][nH]c1=O | nt | i | i | 46 | i | i
Cc1[nH]c2ccccc2c1/C=N/NC(=O)c1cc(-c2ccncc2)nc2ccccc12 | i | i | i | 37 | i | i
O=C(Nc1nc(-c2ccccc2)cs1)C1CCCCN1S(=O)(=O)c1ccc(Cl)cc1 (centres undefined) | i | i | nt | i | 78 | i
CNC(=O)COc1ccccc1C(=O)Nc1ccc2c(c1)oc1ccccc12 | i | i | nt | i | i | i
CCn1c(=N)c(S(=O)(=O)c2ccccc2)cc2c(=O)n3ccccc3nc21 | 32.5 | i | i | i | i | i
Cc1ccc(NC(=O)c2cnn(-c3ccccc3)c2C)c(C)c1 | i | i | i | i | i | i
Oc1cccc(C(Nc2nccs2)c2ccc3cccnc3c2O)c1 (centres undefined) | i | i | i | i | 91.6 | i
COc1ccc2ccccc2c1/C=N/NC(=O)c1cccc(Br)c1 | i | i | i | i | i | i
CCC(NC(=O)Nc1nnc(C(F)(F)F)s1)(C(F)(F)F)C(F)(F)F | nt | i | i | i | 62 | i
COc1ccc(/C=N/Nc2nnc(-c3ncc[nH]3)c3ccccc23)cc1 | nt | i | i | i | i | i
Cc1ccc2nc(-c3ccc(SCC(=O)Nc4ccc5c(c4)OCCO5)nc3)[nH]c2c1 | i | 55 | i | i | i | i
CCOC(=O)Cn1c(COc2ccccc2OC)[n+](C)c2ccccc21 | i | i | nt | i | i | nt
CC(C)CNC(=O)c1cccc(NC(=O)CSc2ccc(Cl)cc2)c1 | i | i | i | i | i | i
CC1(C(=O)NS(=O)(=O)c2cccc(Cl)c2)CCN1C(=O)C/C=C/c1ccccc1 (centres undefined) | i | nt | nt | i | nt | nt
CCc1nc2c(OCc3ccc(F)c(F)c3)cccn2c1N(C)C(=O)C1CC1 | i | nt | nt | i | nt | nt
Cc1cc(Br)cn2c(Cc3ccccc3C(F)(F)F)c(-c3ccc(F)cc3)nc12 | i | nt | nt | nt | nt | nt
Nc1cccn2c(-c3ccc(Cl)c(Cl)c3)cnc12 | i | 70 | i | i | i | i
C[C@@H]1CN([C@@H](C)CO)C(=O)c2cc(C#Cc3ccccc3)cnc2O[C@H]1CN(C)C(=O)c1ccccc1F | i | nt | nt | i | nt | nt
CCN(CCOC(=O)Nc1ccc(Cl)cc1)C(=O)Nc1ccc(Cl)cc1 | i | nt | nt | nt | nt | nt
O=C(CN(Cc1cccs1)S(=O)(=O)c1ccc(S(=O)(=O)NC2CCCCC2)cc1)Nc1ccccc1 | i | i | i | i | 57 | i
OCCOCCn1c(C2CCCN2c2nc(-c3ccc(F)cc3)cs2)nc2cc(C(F)(F)F)ccc21 (centres undefined) | i | i | 108.3 | i | i | i
O=C(NN=Cc1cc(=O)[nH]c(=O)[nH]1)c1ccncc1 | i | nt | i | i | nt | i
CCCCCCCCCCOC(=O)Cn1c(COc2ccccc2C)[n+](C)c2ccccc21 | nt | i | ? | i | 65 | i
NS(=O)(=O)c1ccc(NC(=O)c2cccc3ccccc23)cc1 | i | i | i | i | i | i
SMILES | CaV13 FRET inh | HSF1 activator | PfHsp90 yeast 2 | N-glyco inh | T cruzi repl | PvdQ inh
Cc1ccc(OCC(=O)N2CCN(c3nnc(-c4ccccc4)c4ccccc34)CC2)cc1 | i | i | i | i | 70 | i
COC(=O)C1=C(C)N(C)C(=NCc2ccccc2)NC1c1cccc(Cl)c1 (centres undefined) | i | nt | nt | nt | nt | nt
CC(C)(C)NC(=O)COC(=O)c1ccccc1NC(=O)c1ccco1 | i | i | i | i | i | i
CCOC(=O)c1c(NC(=O)CSc2nnc(CNc3ccc(Cl)cc3)o2)sc(C)c1C | i | 67 | i | i | i | i
O=C(NC1=NCCS1)C1CC(=O)N(c2ccccc2)C1 (centres undefined) | i | i | i | i | i | i
CS(=O)(=O)c1nc(-c2ccccc2)cc(C(F)(F)F)n1 | i | i | i | i | 65 | i
